Measured values from ChEMBL document CHEMBL3808334, “Synthesis and in vitro evaluation of novel triazine analogues as anticancer agents and their interaction studies with bovine serum albumin” (Eur J Med Chem, 2016).

How the values were obtained:
Assay type in all cases: functional
[1] = Growth inhibition of human RXF393 cells assessed as cell growth at 10^-6 M incubated for 48 hrs by sulforhodamine B assay; conditions: RXF 393, 48 h, read-out: Activity
[2] = Growth inhibition of human DU145 cells assessed as cell growth at 10^-5 M incubated for 48 hrs by sulforhodamine B assay; conditions: DU-145, 48 h, read-out: Activity
Procedure, shortened: (§1)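 Cells seeded at 5,000–40,000/well according to doubling time and preincubated 24 h at 37 °C, 5% CO2. Time-zero plates were TCA-fixed. DMSO concentrate was diluted in medium with 50 µg/ml gentamicin to give five concentrations (10-fold or ½ log steps), then exposed 48 h. Cells were TCA-fixed, stained with 0.4% SRB and read at 515 nm. Percent growth was taken against time-zero and control; GI50, TGI and LC50 derived.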

K562 = assay: Growth inhibition of human K562 cells assessed as cell growth at 10^-6 M incubated for 48 hrs by sulforhodamine B assay; conditions: K562, 48 h, read-out: Activity
[3] = Growth inhibition of human SF539 cells assessed as cell growth at 10^-4 M incubated for 48 hrs by sulforhodamine B assay; conditions: SF-539, 48 h, read-out: Activity
[4] = Growth inhibition of human SNB19 cells assessed as cell growth at 10^-5 M incubated for 48 hrs by sulforhodamine B assay; conditions: SNB-19, 48 h, read-out: Activity
NCI-H322M [5] = assay: Growth inhibition of human NCI-H322M cells assessed as cell growth at 10^-7 M incubated for 48 hrs by sulforhodamine B assay; conditions: read-out: Activity
NCI/ADR-RES = assay: Growth inhibition of human NCI/ADR-RES cells assessed as cell growth at 10^-7 M incubated for 48 hrs by sulforhodamine B assay; conditions: read-out: Activity
SN12C [6] = assay: Growth inhibition of human SN12C cells assessed as cell growth at 10 uM incubated for 48 hrs by sulforhodamine B assay; conditions: read-out: Activity
[7] = Growth inhibition of human DU145 cells incubated for 48 hrs by sulforhodamine B assay; conditions: DU-145, 48 h; procedure, shortened: as §1
[8] = Growth inhibition of human Hs 578T cells assessed as cell growth at 10^-4 M incubated for 48 hrs by sulforhodamine B assay; conditions: read-out: Activity
[9] = Growth inhibition of human colon cancer cells incubated for 48 hrs by sulforhodamine B assay; conditions: Cancer cell lines
[10] = Growth inhibition of human SW620 cells assessed as cell growth at 10^-5 M incubated for 48 hrs by sulforhodamine B assay; conditions: SW-620, 48 h, read-out: Activity
U-251 = assay: Growth inhibition of human U251 cells incubated for 48 hrs by sulforhodamine B assay; conditions: U-251, 48 h
Procedure, shortened: (§2)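 Cells were plated at 5,000–40,000 per well according to doubling time and preincubated 24 h at 37 °C in 5% CO2; time-zero plates were then TCA-fixed. Five concentrations (10-fold or ½-log dilutions, DMSO stock) were incubated 48 h. Cells were TCA-fixed, stained with 0.4% SRB and read at 515 nm. GI50 was taken where [(Ti−Tz)/(C−Tz)]×100 = 50.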

NCI-H322M [11] = assay: Growth inhibition of human NCI-H322M cells assessed as cell growth at 10^-8 M incubated for 48 hrs by sulforhodamine B assay; conditions: read-out: Activity
NCI-H522 = assay: Growth inhibition of human NCI-H522 cells assessed as cell growth at 10^-7 M incubated for 48 hrs by sulforhodamine B assay; conditions: NCI-H522, 48 h, read-out: Activity
M14 = assay: Growth inhibition of human M14 cells assessed as cell growth at 10^-5 M incubated for 48 hrs by sulforhodamine B assay; conditions: M14, 48 h, read-out: Activity
[12] = Growth inhibition of human TK10 cells assessed as cell growth at 10^-6 M incubated for 48 hrs by sulforhodamine B assay; conditions: TK-10, 48 h, read-out: Activity
[13] = Growth inhibition of human prostate cancer cells incubated for 48 hrs by sulforhodamine B assay; conditions: Cancer cell lines
[14] = Growth inhibition of human RXF393 cells assessed as cell growth at 10^-4 M incubated for 48 hrs by sulforhodamine B assay; conditions: RXF 393, 48 h, read-out: Activity
[15] = Growth inhibition of human HOP92 cells assessed as cell growth at 10^-6 M incubated for 48 hrs by sulforhodamine B assay; conditions: HOP-92, 48 h, read-out: Activity
[16] = Growth inhibition of human TK10 cells assessed as cell growth at 10^-8 M incubated for 48 hrs by sulforhodamine B assay; conditions: TK-10, 48 h, read-out: Activity
MDA-MB-468 = assay: Growth inhibition of human MDA-MB-468 cells assessed as cell growth at 10^-4 M incubated for 48 hrs by sulforhodamine B assay; conditions: MDA-MB-468, 48 h, read-out: Activity
[17] = Growth inhibition of human Hs 578T cells assessed as cell growth at 10^-7 M incubated for 48 hrs by sulforhodamine B assay; conditions: read-out: Activity
[18] = Growth inhibition of human ovarian cancer cells incubated for 48 hrs by sulforhodamine B assay; conditions: Cancer cell lines
SK-MEL-2 = assay: Growth inhibition of human SK-MEL-2 cells assessed as cell growth at 10^-7 M incubated for 48 hrs by sulforhodamine B assay; conditions: SK-MEL-2, 48 h, read-out: Activity
NCI-H226 = assay: Growth inhibition of human NCI-H226 cells assessed as cell growth at 10^-5 M incubated for 48 hrs by sulforhodamine B assay; conditions: NCI-H226, 48 h, read-out: Activity
SR = assay: Growth inhibition of human SR cells incubated for 48 hrs by sulforhodamine B assay; procedure, shortened: as §2
[19] = Growth inhibition of human LOXIMVI cells assessed as cell growth at 10^-4 M incubated for 48 hrs by sulforhodamine B assay; conditions: LOX IMVI, read-out: Activity
SN12C [20] = assay: Growth inhibition of human SN12C cells assessed as cell growth at 10^-7 M incubated for 48 hrs by sulforhodamine B assay; conditions: read-out: Activity
SK-MEL-5 = assay: Growth inhibition of human SK-MEL-5 cells incubated for 48 hrs by sulforhodamine B assay; conditions: SK-MEL-5, 48 h; procedure, shortened: as §2
[21] = read-out: pLC50 (the source's name) (converted)
[22] = read-out: LC50 (the source's name)

In the case of `c1ccc(-c2nc(Nc3ccc(-c4nc5ccccc5[nH]4)cc3)nc(N3CCOCC3)n2)cc1`, the growth at 1 µM [1] is reported as 30%, the growth at 10 µM [2] is reported as -96% and the growth at 1 µM (K562) is reported as -2%. For the same molecule, the growth at 100 µM [3] was -90%, the growth at 10 µM [4] was -53% and the growth at 0.1 µM (NCI-H322M [5]) was 101%. For the same molecule, the growth at 0.1 µM (NCI/ADR-RES) was 95%, the growth at 10 µM (SN12C [6]) was -62.8% and the LC50 (50% net cell kill) [7] was 5120 nM. It also gave a GI50 ([7]; read-out: GI50) of 1210 nM, a TGI ([7]; read-out: TGI) of 2490 nM and a GI50 ([7]; read-out: pGI50 (converted)) of 1200 nM. For the same molecule, the CC50 [7, 21] was 5130 nM, the TGI ([7]; read-out: pTGI (converted)) was 2510 nM and the growth at 100 µM [8] was -43%. For the same molecule, the GI50 [9] was 990 nM, the TGI [9] was 2550 nM and the CC50 [9, 22] was 6530 nM. For the same molecule, the growth at 10 µM [10] was -77%, the GI50 (U-251; read-out: GI50) was 535 nM and the CC50 (U-251; [22]) was 4890 nM. For the same molecule, the TGI (U-251; read-out: TGI) was 1760 nM, the GI50 (U-251; read-out: pGI50 (converted)) was 537 nM and the CC50 (U-251; [21]) was 4900 nM. It also gave a TGI (U-251; read-out: pTGI (converted)) of 1780 nM, a growth at 0.01 µM (NCI-H322M [11]) of 95% and a growth at 0.1 µM (NCI-H522) of 101%. It also gave a growth at 10 µM (M14) of -80%, a growth at 1 µM [12] of 119% and a GI50 [13] of 1510 nM. It also gave a TGI [13] of 3070 nM, a CC50 [13, 22] of 6250 nM and a growth at 100 µM [14] of -61%. It also gave a growth at 1 µM [15] of 70%, a growth at 0.01 µM [16] of 99% and a growth at 100 µM (MDA-MB-468) of -58%. For the same molecule, the growth at 0.1 µM [17] was 94%, the GI50 [18] was 1850 nM and the TGI [18] was 3880 nM. It also gave a CC50 [18, 22] of 6840 nM, a growth at 0.1 µM (SK-MEL-2) of 101% and a growth at 10 µM (NCI-H226) of -60%. The GI50 (SR; read-out: GI50) was 125 nM, the CC50 (SR; [22]) was greater than 100000 nM and the TGI (SR; read-out: TGI) was 555 nM. It also gave a GI50 (SR; read-out: pGI50 (converted)) of 126 nM, a CC50 (SR; [21]) greater than 100000 nM and a TGI (SR; read-out: pTGI (converted)) of 550 nM. The growth at 100 µM [19] was -45%, the growth at 0.1 µM (SN12C [20]) was 90% and the GI50 (SK-MEL-5; read-out: GI50) was 1690 nM. For the same molecule, the CC50 (SK-MEL-5; [22]) was 5900 nM, the TGI (SK-MEL-5; read-out: TGI) was 3150 nM and the GI50 (SK-MEL-5; read-out: pGI50 (converted)) was 1700 nM. For the same molecule, the CC50 (SK-MEL-5; [21]) was 5890 nM and the TGI (SK-MEL-5; read-out: pTGI (converted)) was 3160 nM.
